Laboratory results published in ChEMBL document CHEMBL4330093, “Biphenyl Gal and GalNAc FmlH Lectin Antagonists of Uropathogenic E. coli (UPEC): Optimization through Iterative Rational Drug Design” (J Med Chem, 2019).
≈ marks a conversion by molar mass, not a printed value.

Experiments:
[1] = Drug metabolism in mouse urine assessed as phenol product metabolite formation; type: ADME, tissue-based
[2] = Drug metabolism in mouse plasma assessed as phenol product metabolite formation; type: ADME, cell-free
[3] = Stability in mouse plasma assessed as compound remaining after 2 hrs; type: ADME, cell-free; settings: for Stability: 2 h
[4] = Half life in mouse liver microsomes; type: ADME, Microsome; settings: for t1/2: microsomes
[5] = Stability of the compound in simulated intestinal fluid assessed as compound remaining after 2 hrs; type: ADME; settings: for Stability: simulated gi fluid, 2 h
[6] = Stability of the compound in simulated gastric fluid assessed as compound remaining after 6 hrs; type: ADME; settings: for Stability: simulated gi fluid, 6 h
[7] = Oral bioavailability in Sprague-Dawley rat at 10 mg/kg by LC/MS/MS analysis; type: ADME, organism-based; settings: in vivo
[8] = Plasma concentration in CD1 mouse at 20 mg/kg, ip after 4 hrs by LC/MS/MS analysis; type: ADME, organism-based
Outline: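 Single 20 mg/kg intraperitoneal injection in mice. Plasma drug concentrations were followed over time, including 4 h and 8 h points. Cmax was read from the profile, AUC was calculated, and half-life was derived.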

[9] = Time at which plasma concentration stays above in vitro Escherichia coli C600 C-terminal 6His-tagged biotinylated FmlH lectin domain inhibitory IC50 in CD1 mouse at 20 mg/kg, ip by LC/MS/MS analysis; type: ADME, organism-based; settings: in vivo
Outline: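 After a single 20 mg/kg IP dose in mice, plasma concentrations were compared with the ELISA IC50 converted to ng/mL. Persistence beyond the last measured point was inferred by extrapolating the plasma kinetics. For the ELISA IC50, biotinylated FmlH lectin domain (20 μg/mL) bound to sialidase-treated bovine submaxillary mucin, with streptavidin-HRP/TMB readout at 450 nm.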

[10] = Kinetic solubility of the compound at pH 7.4; type: physicochemical; settings: buffer
[11] = Half life in Sprague-Dawley rat at 10 mg/kg, po or 3 mg/kg, iv by LC/MS/MS analysis; type: ADME, organism-based; settings: in vivo
Outline: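 Sprague-Dawley rats got a single 10 mg/kg oral or 3 mg/kg IV dose. Compound was measured over time in plasma and in urine, and t1/2 and clearance were derived from the plasma profile.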

SMILES | Drug metabolism [1] | Drug metabolism [2] | Stability [3] [%] | t1/2 [4] [h] | Stability [5] [%] | Stability [6] [%] | F [7] [%] | concentration at 4 h [8] [ng/mL] | Time [9] [h] | remaining at 2 h ([3]; read-out: Stability) [%] | half-life ([4]; liver microsomes) [h] | solubility kinetic ([10]; read-out: Kinetic_solubility) [µM] | remaining at 2 h ([5]; simulated intestinal fluid, read-out: Stability) [%] | remaining at 6 h ([6]; simulated gastric fluid, read-out: Stability) [%] | half-life [11] [h] | Kinetic_solubility [10] [µM]
CC(=O)N[C@H]1[C@H](Oc2cccc(F)c2-c2cccc(NS(C)(=O)=O)c2)O[C@H](CO)[C@H](O)[C@@H]1O | Metabolite_Detected | Metabolite_Detected | 89 | > 2.42 | 94 | 92 | – | – | – | – | – | – | – | – | – | –
CC(=O)N[C@H]1[C@H](Oc2cccc(C)c2-c2cccc(NS(=O)(=O)C3CC3)c2)O[C@H](CO)[C@H](O)[C@@H]1O | Metabolite_Detected | Metabolite_Detected | 84 | > 2.42 | 100 | 100 | < 1 | – | – | – | – | – | – | – | – | –
CC(=O)N[C@H]1[C@H](Oc2cccc(C)c2-c2cccc(NS(C)(=O)=O)c2)O[C@H](CO)[C@H](O)[C@@H]1O | Metabolite_Detected | Metabolite_Detected | 100 | > 2.42 | 100 | 100 | – | 79.5 | 6 | – | – | – | – | – | – | –
Cc1cccc(O[C@@H]2O[C@H](CO)[C@H](O)[C@H](O)C2NC(=O)C(F)(F)F)c1-c1cccc(NS(C)(=O)=O)c1 (single isomer, unassigned) | Metabolite_Detected | Metabolite_Detected | – | – | – | – | – | – | – | 89 | > 2.42 | 164 (≈ 87.7 µg/mL) | 89 | 91 | – | –
CC(=O)NC1[C@H](Oc2cccc(C(F)(F)F)c2-c2cccc(NS(C)(=O)=O)c2)O[C@H](CO)[C@H](O)[C@@H]1O (single isomer, unassigned) | Metabolite_Detected | Metabolite_Detected | 92 | > 2.42 | 92 | 89 | < 1 | – | – | – | – | – | – | – | 1.16 | 197
CC(=O)NC1[C@H](Oc2cccc(C#N)c2-c2cccc(NS(C)(=O)=O)c2)O[C@H](CO)[C@H](O)[C@@H]1O (single isomer, unassigned) | Metabolite_Detected | Metabolite_Detected | 89 | > 2.42 | 100 | 87 | – | – | – | – | – | – | – | – | – | 196
